# Key:
# [1] = tested on: A-375; assay: Cytotoxicity against human A375 cells assessed as growth inhibition after 48 hrs by SRB assay; format: functional, cell-based; details: A-375, 48 h
# Procedure, shortened: (§1)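 Melanoma cells from ATCC, grown in DMEM with 10% FBS at 37°C under 5% CO2. Seeded at 1000–5000 cells/well according to growth rate and exposed to a range of compound concentrations for 48 h, in three to five replicates. Cells were fixed with 10% TCA, stained with 0.4% SRB and read at 540 nm.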
# [2] = Cytotoxicity against human MDA-MB-435/LCC6MDR1 cells assessed as growth inhibition after 48 hrs by SRB assay; format: functional, cell-based, MDA-MB-435/LCC6 MDR1
# [3] = tested on: MDA-MB-435; assay: Cytotoxicity against human MDA-MB-435 cells assessed as growth inhibition after 48 hrs by SRB assay; format: functional, cell-based; details: MDA-MB-435, 48 h
# [4] = Cytotoxicity against human WM164 cells assessed as growth inhibition after 48 hrs by SRB assay; format: functional, cell-based; details: WM164, 48 h
# Procedure, shortened: as §1, with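 “nm. IC50 (50% growth inhibition versus untreated control) was taken from nonlinear regression of % survival against concentration.” for “nm.”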
# [5] = tested on: PPC-1; assay: Cytotoxicity against human PPC1 cells assessed as growth inhibition after 96 hrs by SRB assay; format: functional, cell-based; details: PPC-1, 96 h
# Procedure, shortened: (§2)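 Plated at 1000–5000 cells/well depending on growth rate and treated with graded compound concentrations for 96 h, three to five replicates. Cell number was measured by SRB: 10% TCA fixation, 0.4% SRB staining, absorbance at 540 nm. IC50 relative to untreated control came from a nonlinear regression fit.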
# [6] = tested on: DU-145; assay: Cytotoxicity against human DU145 cells assessed as growth inhibition after 96 hrs by SRB assay; format: functional, cell-based
# [7] = tested on: LNCaP; assay: Cytotoxicity against human LNCAP cells assessed as growth inhibition after 96 hrs by SRB assay; format: functional, cell-based; procedure, shortened: as §2
# [8] = tested on: PC-3; assay: Cytotoxicity against human PC3 cells assessed as growth inhibition after 96 hrs by SRB assay; format: functional, cell-based; details: PC-3, 96 h; procedure, shortened: as §2
# [9] = Homo sapiens, MDA-MB-435/LCC6 MDR1, 48 h
SMILES,IC50 [1] [µM],"IC50 [2, 9] [µM]",IC50 [3] [µM],IC50 [4] [µM],IC50 [5] [µM],"IC50 ([6]; Homo sapiens, DU-145, 96 h) [µM]",IC50 [7] [µM],IC50 [8] [µM],IC50 ([2]; mda-mb-435/lcc6 mdr1) [µM],IC50 ([6]; du-145) [µM]
COc1cc(-c2c[nH]c(C(=O)c3ccc(N(C)C)cc3)n2)cc(OC)c1OC,47.9,40.6,29.2,46.1,,,,,,
O=C(c1ccc(F)cc1)c1nc(-c2ccc(F)cc2)c[nH]1,> 50,> 50,> 50,> 50,> 50,> 50,> 50,> 50,,
O=C(c1ccc(C(F)(F)F)cc1)c1nc(-c2ccc(C(F)(F)F)cc2)c[nH]1,> 50,26.5,> 50,> 50,> 50,> 50,> 50,> 50,,
COc1cc(Cc2nc(-c3ccccc3)c[nH]2)cc(OC)c1OC,10.2,,,,,,,,,
O=C(c1ccc(Br)cc1)c1nc(-c2ccc(Br)cc2)c[nH]1,25,17.8,14.4,26.3,13.2,25.5,16.9,18.9,,
COc1cc(Cc2nc(-c3ccccc3)c(-c3ccccc3)[nH]2)cc(OC)c1OC,,> 50,> 50,,,,,,,
COc1ccc(C(=O)c2nc(-c3ccc(OC)cc3)c[nH]2)cc1,> 50,> 50,> 50,> 50,38.1,9.84,6.42,23.4,,
COc1cc(C(=O)c2nc(-c3ccccc3)cn2Cc2ccccc2)cc(OC)c1OC,0.104,0.156,0.094,0.034,0.077,0.16,0.066,0.072,,
COc1cc(C(=O)c2nc(-c3ccccc3)cn2-c2cccs2)cc(OC)c1OC,0.02,0.027,0.025,0.008,,,,,,
COc1cc(C(=O)c2nc(-c3ccc(C)cc3)c[nH]2)cc(OC)c1OC,0.013,0.021,0.027,0.014,,,0.013,,,
CCCc1[nH]c(C(=O)c2cc(OC)c(OC)c(OC)c2)nc1-c1ccccc1,37,14.3,30.5,19.6,11.4,16.4,3.09,12.4,,
CCc1[nH]c(Cc2cc(OC)c(OC)c(OC)c2)nc1-c1ccccc1,,> 50,> 50,,,,,,,
COc1cc(-c2c[nH]c(C(=O)c3ccc(Br)cc3)n2)cc(OC)c1OC,0.136,0.161,0.186,0.177,0.106,0.429,0.131,0.371,,
CN(C)c1ccc(C(=O)c2nc(-c3ccc(N(C)C)cc3)c[nH]2)cc1,> 50,> 50,> 50,> 50,,,,,,
COc1cc(C(=O)c2nc(-c3cc(OC)c(OC)c(OC)c3)c[nH]2)cc(OC)c1OC,> 50,> 50,> 50,> 50,> 50,> 50,> 50,> 50,,
Cc1ccc(C(=O)c2nc(-c3ccc(C)cc3)c[nH]2)cc1,2.54,3.27,3.02,3.69,2.41,6.54,3.76,5.16,,
COc1cc(C(=O)c2c[nH]c(-c3ccc(C)cc3)n2)cc(OC)c1OC,,,,,,,,,0.011,0.011
COc1cc(C(=O)c2c[nH]c(-c3ccc(C(C)(C)C)cc3)n2)cc(OC)c1OC,,3.07,3.69,,0.294,1.7,0.423,0.436,,
COc1cc(-c2c[nH]c(C(=O)c3ccccc3)n2)cc(OC)c1OC,1.02,5.77,4.61,1.27,0.408,1.3,0.195,0.632,,
